Values after ≈ are worked out from the molar mass of the structure shown.
Experiments:
[1] = tested on: Enterococcus faecalis; assay: In vitro minimum inhibitory concentration against Enterococcus faecalis; type: functional
How it was run: (§1)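 Agar dilution per NCCLS protocol with doubling dilutions from 128 to 0.008 mg/L, incubated at 37 °C. Strains came from an in-house culture collection. MIC reported in mg/L.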

[2] = tested on: Streptococcus pyogenes; assay: In vitro minimum inhibitory concentration against Streptococcus pyogenes penicillin sensitive; type: functional; how it was run: as §1
[3] = tested on: Staphylococcus aureus; assay: In vitro minimum inhibitory concentration against Staphylococcus aureus MRQR; type: functional
[4] = tested on: Staphylococcus aureus; assay: In vitro minimum inhibitory concentration against coagulase negative Staphylococcus aureus methicillin resistant (CNSMR); type: functional
[5] = tested on: Staphylococcus aureus; assay: In vitro minimum inhibitory concentration against Staphylococcus aureus Oxford; type: functional
[6] = tested on: Staphylococcus aureus; assay: In vivo antibacterial activity against Staphylococcus aureus after intravenous administration (10 mg/kg) in mice using (MTT) mouse thigh test
[7] = In vivo antibacterial activity against Staphylococcus aureus after intravenous administration (5 mg/kg) in mice using (MTT) mouse thigh test
[8] = Staphylococcus aureus, read-out: MIC

| SMILES | MIC [1] [µg/mL] | MIC [2] [µg/mL] | MIC [3] [µg/mL] | MIC [4] [µg/mL] | MIC [5, 8] [µg/mL] | Activity [6] | Activity [7] | MIC [5] [µg/mL] |
| --- | --- | --- | --- | --- | --- | --- | --- | --- |
| Cc1ccnc(OC[C@H]2CN(c3ccc(C4=CCOCC4)c(F)c3)C(=O)O2)c1 | 4 (≈ 10.4 µM) | 4 (≈ 10.4 µM) | 2 (≈ 5.2 µM) | 2 (≈ 5.2 µM) | 2 (≈ 5.2 µM) |  |  |  |
| O=C1O[C@@H](COc2ncccn2)CN1c1ccc(C2=CCOCC2)c(F)c1 | 64 (≈ 172 µM) | 32 (≈ 86.2 µM) | 16 (≈ 43.1 µM) | 16 (≈ 43.1 µM) | 16 (≈ 43.1 µM) |  |  |  |
| Cc1cc(OC[C@H]2CN(c3ccc(C4=CCOCC4)c(F)c3)C(=O)O2)no1 | 4 (≈ 10.7 µM) | 4 (≈ 10.7 µM) | 2 (≈ 5.34 µM) | 2 (≈ 5.34 µM) | 1 (≈ 2.67 µM) | -0.45 |  |  |
| CS(=O)(=O)c1ccc(N2C[C@H](COc3nccs3)OC2=O)cc1F | 32 (≈ 85.9 µM) | 16 (≈ 43 µM) | 16 (≈ 43 µM) | 32 (≈ 85.9 µM) | 16 (≈ 43 µM) |  |  |  |
| O=C1O[C@@H](COc2cnccn2)CN1c1ccc(C2=CCOCC2)c(F)c1 | 2 (≈ 5.39 µM) | 1 (≈ 2.69 µM) | 1 (≈ 2.69 µM) | 1 (≈ 2.69 µM) | 1 (≈ 2.69 µM) | 0.35 | 0.22 |  |
| O=C1O[C@@H](COc2cccnc2)CN1c1ccc(C2=CCOCC2)c(F)c1 | 8 (≈ 21.6 µM) | 8 (≈ 21.6 µM) | 4 (≈ 10.8 µM) | 4 (≈ 10.8 µM) | 4 (≈ 10.8 µM) |  |  |  |
| O=C1O[C@@H](COc2cnsn2)CN1c1ccc(C2=CCOCC2)c(F)c1 | 0.5 (≈ 1.32 µM) | 0.25 (≈ 0.662 µM) | 0.25 (≈ 0.662 µM) | 0.25 (≈ 0.662 µM) | 0.25 (≈ 0.662 µM) | 0.45 | 0.11 |  |
| O=C([C@@H](O)CS(=O)(=O)CCO)N1CC=C(c2c(F)cc(N3C[C@H](COc4ccon4)OC3=O)cc2F)CC1 | 0.5 (≈ 0.897 µM) | 0.25 (≈ 0.448 µM) | 0.5 (≈ 0.897 µM) | 0.25 (≈ 0.448 µM) | 0.25 (≈ 0.448 µM) | 0.32 | 0.1 |  |
| O=C(OC[C@@H](O)CO)N1CC=C(c2ccc(N3C[C@H](COc4ccon4)OC3=O)cc2F)CC1 | 1 (≈ 2.09 µM) | 0.5 (≈ 1.05 µM) | 0.5 (≈ 1.05 µM) | 0.5 (≈ 1.05 µM) | 0.25 (≈ 0.524 µM) | 0.48 | 0.27 |  |
| C[C@H](O)C(=O)N1CC=C(c2c(F)cc(N3C[C@H](COc4ccon4)OC3=O)cc2F)CC1 | 1 (≈ 2.23 µM) | 1 (≈ 2.23 µM) | 0.5 (≈ 1.11 µM) | 0.5 (≈ 1.11 µM) | 0.5 (≈ 1.11 µM) | 1.16 | 0.64 |  |
| O=C1O[C@@H](COc2ccon2)CN1c1cc(F)c(C2=CCN(Cc3nccs3)CC2)c(F)c1 | 2 (≈ 4.22 µM) | 1 (≈ 2.11 µM) | 1 (≈ 2.11 µM) | 1 (≈ 2.11 µM) | 0.5 (≈ 1.05 µM) | 0.28 | 0.07 |  |
| CS(=O)(=O)C[C@@H](O)C(=O)N1CC=C(c2c(F)cc(N3C[C@H](COc4ccon4)OC3=O)cc2F)CC1 | 0.5 (≈ 0.948 µM) | 0.5 (≈ 0.948 µM) | 0.25 (≈ 0.474 µM) | 0.25 (≈ 0.474 µM) | 0.25 (≈ 0.474 µM) | 1.42 | 1.02 |  |
| Cc1nnc(OC[C@H]2CN(c3ccc(C4=CCOCC4)c(F)c3)C(=O)O2)o1 | 8 (≈ 21.3 µM) | 8 (≈ 21.3 µM) | 4 (≈ 10.7 µM) | 8 (≈ 21.3 µM) | 4 (≈ 10.7 µM) |  |  |  |
| COC(=O)c1cc(OC[C@H]2CN(c3ccc(C4=CCOCC4)c(F)c3)C(=O)O2)no1 | 128 (≈ 306 µM) | 16 (≈ 38.2 µM) | 16 (≈ 38.2 µM) | 32 (≈ 76.5 µM) | 8 (≈ 19.1 µM) |  |  |  |
| O=C([C@H](O)CO)N1CC=C(c2c(F)cc(N3C[C@H](COc4ccon4)OC3=O)cc2F)CC1 | 0.5 (≈ 1.07 µM) | 0.25 (≈ 0.537 µM) | 0.25 (≈ 0.537 µM) | 0.5 (≈ 1.07 µM) | 0.25 (≈ 0.537 µM) | 0.55 |  |  |
| O=C(CO)N1CC=C(c2ccc(N3C[C@H](COc4cnsn4)OC3=O)cc2F)CC1 | 0.25 (≈ 0.575 µM) | 0.25 (≈ 0.575 µM) | 0.25 (≈ 0.575 µM) | 0.25 (≈ 0.575 µM) | 0.13 (≈ 0.299 µM) | 1.21 | 0.78 |  |
| O=C1O[C@@H](Cn2ccccc2=O)CN1c1ccc(C2=CCOCC2)c(F)c1 | 64 (≈ 173 µM) | 32 (≈ 86.4 µM) | 32 (≈ 86.4 µM) | 32 (≈ 86.4 µM) |  |  |  | 32 (≈ 86.4 µM) |
| O=C(C(CO)Cn1ccnc1)N1CC=C(c2c(F)cc(N3C[C@H](COc4ccon4)OC3=O)cc2F)CC1 (some centres not stated) | 2 (≈ 3.78 µM) | 1 (≈ 1.89 µM) | 2 (≈ 3.78 µM) | 2 (≈ 3.78 µM) | 1 (≈ 1.89 µM) |  |  |  |
| O=C1O[C@@H](COc2ccon2)CN1c1ccc(C2=CCOCC2)c(F)c1 | 1 (≈ 2.78 µM) | 0.5 (≈ 1.39 µM) | 0.5 (≈ 1.39 µM) | 0.5 (≈ 1.39 µM) | 0.5 (≈ 1.39 µM) | 0.06 | -0.07 |  |
| Cc1cc(OC[C@H]2CN(c3cc(F)c(C4=CCN(C(=O)[C@@H](O)CO)CC4)c(F)c3)C(=O)O2)on1 | 2 (≈ 4.17 µM) | 2 (≈ 4.17 µM) | 2 (≈ 4.17 µM) | 1 (≈ 2.09 µM) | 1 (≈ 2.09 µM) |  |  |  |
| O=C(CO)N1CC=C(c2c(F)cc(N3C[C@H](COc4cnsn4)OC3=O)cc2F)CC1 | 0.5 (≈ 1.11 µM) | 0.25 (≈ 0.553 µM) | 0.25 (≈ 0.553 µM) | 0.25 (≈ 0.553 µM) | 0.13 (≈ 0.287 µM) | 1.72 | 1.05 |  |

Reference: ChEMBL document CHEMBL1136453, “New classes of antibacterial oxazolidinones with C-5, methylene O-linked heterocyclic side chains” (2003)
